22 compounds from ChEMBL document CHEMBL1764987, “The identification of the 2-phenylphthalazin-1(2H)-one scaffold as a new decorable core skeleton for the design of potent and selective human A3 adenosine receptor antagonists” (J Med Chem, 2011) can be followed below.

As a reminder, the inhibition is how much of the control response was suppressed. Usually Ki stands for the equilibrium dissociation constant of an inhibitor or competing ligand from its target. As usually defined, the IC50 is the concentration needed to halve the response being measured.

In test [1] the target is T1, Adenosine receptor A3 (Homo sapiens) (UniProt P0DMS8).
T1 sequence (whole entry): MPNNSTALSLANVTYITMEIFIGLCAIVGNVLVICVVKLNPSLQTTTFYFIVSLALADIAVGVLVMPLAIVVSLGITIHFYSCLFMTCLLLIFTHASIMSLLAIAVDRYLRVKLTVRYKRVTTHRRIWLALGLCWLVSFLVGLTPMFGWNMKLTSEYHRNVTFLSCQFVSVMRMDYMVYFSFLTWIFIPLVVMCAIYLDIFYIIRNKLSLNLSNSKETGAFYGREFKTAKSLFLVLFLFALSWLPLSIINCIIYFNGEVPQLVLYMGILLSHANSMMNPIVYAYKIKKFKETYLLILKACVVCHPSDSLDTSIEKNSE
The test can be described thus: Displacement of [125I]AB-MECA from human cloned adenosine A3 receptor expressed in CHO cells at 1 uM. The class given is cell-based. The method in brief:
(§1)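 Membranes from CHO cells stably expressing hA3 AR, labelled with [125I]AB-MECA (Kd 1.4 nM). IC50 from nonlinear regression using five displacer concentrations, each in triplicate. Ki calculated by Cheng-Prusoff, mean ± SEM of four assays. Single-point data are percent inhibition of specific binding at 1 μM.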
(Loss of bound radioactivity is the signal in a displacement assay; it reports binding, not function.)

For test [2], the target named is T2, Adenosine receptor A1 (Homo sapiens) (UniProt P30542).
T2 sequence (whole entry): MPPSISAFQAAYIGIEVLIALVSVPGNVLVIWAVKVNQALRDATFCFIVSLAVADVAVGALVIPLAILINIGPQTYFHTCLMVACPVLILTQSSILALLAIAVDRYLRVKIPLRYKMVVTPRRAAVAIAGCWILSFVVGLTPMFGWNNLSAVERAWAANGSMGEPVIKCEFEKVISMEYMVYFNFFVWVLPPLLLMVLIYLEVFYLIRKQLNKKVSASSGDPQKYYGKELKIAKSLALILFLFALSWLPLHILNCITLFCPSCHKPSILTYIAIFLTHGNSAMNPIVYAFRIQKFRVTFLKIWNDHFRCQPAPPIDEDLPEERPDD
The test can be described thus: Displacement of [3H]DPCPX from human cloned adenosine A1 receptor expressed in CHO cells at 10 uM. It counts as cell-based. The procedure, abridged: (§2)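 Radioligand displacement in CHO membranes stably expressing hA1 ([3H]DPCPX, Kd 3 nM) or hA2A ([3H]NECA, Kd 30 nM). Percent inhibition of specific binding at 10 μM. Full curves used five concentrations in triplicate, with IC50 converted to Ki by Cheng-Prusoff.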

Test [3] has as its target Adenosine receptor A2a (Homo sapiens) (UniProt P29274). The test can be described thus: Displacement of [3H]NECA from human cloned adenosine A2A receptor expressed in CHO cells at 10 uM. The class given is cell-based. The procedure, abridged: as §2
Test [4] has as its target T3, Adenosine receptor A3 (Homo sapiens, UniProt P0DMS8).
T3 sequence (P0DMS8 whole entry): T1 sequence (whole entry)
In words: Displacement of [125I]AB-MECA from human cloned adenosine A3 receptor expressed in CHO cells. It counts as cell-based. The procedure, abridged: as §1

The target in test [5] is T3, Adenosine receptor A3. The test can be described thus: Antagonist activity at human cloned adenosine A3 receptor expressed in CHO cells assessed as inhibition of […] after 15 mins. The class given is functional, cell-based. The procedure, abridged:
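CHO cells stably expressing hA3 plated and grown 48 h. Preincubated 15 min at 37 °C with Ro20-1724 (20 μM) and adenosine deaminase (1 U/mL). Compound (1 nM to 10 μM) given for 15 min at 37 °C, then 100 nM NECA. Reversal of NECA-induced cAMP inhibition measured by [3H]cAMP competitive protein binding assay. IC50 from sigmoid nonlinear regression, means ± SEM of three experiments.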
(In general: cAMP levels reflect the balance of adenylyl cyclase and phosphodiesterase activity.)

The target of test [6] is T4, Adenosine receptor A2b (Homo sapiens) (UniProt P29275).
T4 sequence (whole entry): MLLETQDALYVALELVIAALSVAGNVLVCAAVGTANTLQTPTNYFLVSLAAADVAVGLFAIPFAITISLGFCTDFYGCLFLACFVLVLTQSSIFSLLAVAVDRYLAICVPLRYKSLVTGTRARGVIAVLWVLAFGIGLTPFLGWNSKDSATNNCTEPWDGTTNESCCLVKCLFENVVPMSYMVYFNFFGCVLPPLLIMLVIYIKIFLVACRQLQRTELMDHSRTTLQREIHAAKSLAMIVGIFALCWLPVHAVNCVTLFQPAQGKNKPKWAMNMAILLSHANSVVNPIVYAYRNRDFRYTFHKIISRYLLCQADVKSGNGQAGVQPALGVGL
The test can be described thus: Antagonist activity at human cloned adenosine A2B receptor expressed in CHO cells assessed as inhibition of NECA-induced cAMP accumulation at 1 nM to 10 uM after 15 mins. It counts as functional, cell-based. The method in brief:
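Stably transfected CHO cells (~60000) plated and grown 48 h. Preincubated 15 min at 37 °C in DMEM containing Ro20-1724 (20 μM) and adenosine deaminase (1 U/mL). Compound (1 nM to 10 μM) added for 15 min at 37 °C, then 100 nM NECA. Reaction stopped with 0.4 N HCl and lysate neutralised with KOH. cAMP measured by competitive binding to beef adrenal binding protein with [3H]cAMP (2 nM) for 150 min at 4 °C, then filtration. Read-out is percent inhibition of NECA-stimulated cAMP.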

The target in test [7] is Adenosine receptors; A1 & A3 (Homo sapiens) (UniProt P30542+P0DMS8). The test can be described thus: Selectivity ratio of Ki for human cloned adenosine A1 receptor to Ki for human cloned adenosine A3 receptor. The procedure, abridged: (§3)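 Ki values from radioligand displacement at hA1 ([3H]DPCPX, Kd 3 nM), hA2A ([3H]NECA, Kd 30 nM) and hA3 ([125I]AB-MECA, Kd 1.4 nM) in CHO membranes. Five displacer concentrations in triplicate, Cheng-Prusoff conversion, means of four assays. Ratio taken as A1 or A2A Ki over A3 Ki.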

The species entered for a further test is Homo sapiens. In words: Selectivity ratio of Ki for human cloned adenosine A2A receptor to Ki for human cloned adenosine A3 receptor. The procedure, abridged:
as §3

Test [8] is described as follows: Displacement of [3H]CGS21680 from adenosine A2A receptor in bovine brain membranes. It counts as cell membranes, Bos taurus.

Chain of Adenosine receptor A2a (Homo sapiens) (P29274 whole entry): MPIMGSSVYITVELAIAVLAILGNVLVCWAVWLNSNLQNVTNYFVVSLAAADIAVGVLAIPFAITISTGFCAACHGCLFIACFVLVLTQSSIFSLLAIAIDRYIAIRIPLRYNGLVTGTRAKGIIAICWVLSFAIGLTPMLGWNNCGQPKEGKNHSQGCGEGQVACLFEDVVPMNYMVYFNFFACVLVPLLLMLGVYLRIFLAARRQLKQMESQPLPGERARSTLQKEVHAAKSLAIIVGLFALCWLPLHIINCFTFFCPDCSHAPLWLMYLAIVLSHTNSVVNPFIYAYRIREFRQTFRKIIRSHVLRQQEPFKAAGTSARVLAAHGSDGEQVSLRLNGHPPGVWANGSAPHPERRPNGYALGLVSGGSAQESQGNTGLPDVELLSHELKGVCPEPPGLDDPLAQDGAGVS

For `COc1ccc(C(=O)Nc2nn(-c3ccccc3)c(=O)c3ccccc23)cc1`, the inhibition in test [1] stood at 10%; in test [2], 0%; in [3], 17%.

For `O=C(Nc1nn(-c2ccccc2)c(=O)c2ccccc12)c1ccco1`, the inhibition in test [1] came to 8%; in test [2], 23%; in test [3], 41%.

Regarding `Cc1ccc(NC(=O)Nc2nn(-c3ccccc3)c(=O)c3ccccc23)cc1`, the figures for the inhibition in test [1], in test [2] and in [3] were 45%, 29% and 0%, respectively.

For `Nc1nc2ccccc2n2c(=O)n(-c3ccccc3)nc12`, the inhibition constant Ki at Adenosine receptor A3 [4] came to 490 nM.

Regarding `O=C(Nc1nn(-c2ccccc2)c(=O)c2ccccc12)c1ccccc1`, at Adenosine receptor A3 [4], the Ki worked out at 1100 nM. The inhibition in test [2] turned out to be 44%; in test [3], 35%.

For the compound `O=C(Nc1ccccc1Cl)Nc1nn(-c2ccccc2)c(=O)c2ccccc12`, the inhibition in test [1] is 49%; in test [2], 0%; in test [3] it was 3%.

With `COc1ccc(NC(=O)Nc2nn(-c3ccccc3)c(=O)c3ccccc23)c(OC)c1`, the inhibition in [1] came to 33%; in test [2], 29%; in [3], 33%.

Consider `COc1ccccc1NC(=O)Nc1nn(-c2ccccc2)c(=O)c2ccccc12`, for which affinity on Adenosine receptor A3 [4] was put at a Ki of 8.9 nM. At Adenosine receptor A3 [5], the IC50 came to 17 nM. The figures for the inhibition in test [2], in test [6] and in test [3] were 0%, 16% and 17%, respectively.

Take `CC(=O)N(C(C)=O)c1nn(-c2ccccc2)c(=O)c2ccccc12`: the inhibition in [1] is 0%; in test [2], 47%; in test [3] it was 10%.

`COc1ccccc1CNC(=O)Nc1nn(-c2ccccc2)c(=O)c2ccccc12` displayed a Ki at Adenosine receptor A3 [4] of 274 nM. The inhibition in test [2] and in [3] was 28% in each case.

For the compound `O=C(NCc1ccccc1)Nc1nn(-c2ccccc2)c(=O)c2ccccc12`, the affinity at Adenosine receptor A3 [4] corresponds to a Ki of 29.6 nM. In addition, at Adenosine receptor A3 [5], the IC50 came out at 1.15 nM. Moreover, the results for the inhibition in [2], in test [6] and in test [3] were 20%, 34% and 23%, respectively.

Regarding `O=C(Nc1ccccc1)Nc1nn(-c2ccccc2)c(=O)c2ccccc12`, the Ki at Adenosine receptor A3 [4] came out at 178 nM. In addition, the inhibition in [2] came to 44%; in [3], 42%.

Regarding `COc1cccc(NC(=O)Nc2nn(-c3ccccc3)c(=O)c3ccccc23)c1`, affinity on Adenosine receptor A3 [4] was put at a Ki of 9.75 nM. Moreover, the IC50 at Adenosine receptor A3 [5] was found to be 18 nM. For the same compound, the figures for the inhibition in [2], in test [6] and in test [3] were 45%, 57% and 28%, respectively.

For the compound `Nc1nn(-c2ccccc2)c(=O)c2ccccc12`, the inhibition in test [1] was 8%; in test [2], 24%; in test [3] it was 45%.

Consider `O=C(Nc1nn(-c2ccccc2)c(=O)c2ccccc12)c1ccc(Cl)cc1`, for which the inhibition was found to be 17% in test [1], 26% in [2] and 17% in test [3].

`O=C(Cc1ccccc1)Nc1nn(-c2ccccc2)c(=O)c2ccccc12`: the inhibition in test [1] amounted to 28%; in test [2], 23%; in test [3], 4%.

In the case of `Cc1ccccc1NC(=O)Nc1nn(-c2ccccc2)c(=O)c2ccccc12`, the inhibition in [1] is 22%; in test [2], 20%; in test [3] it was 28%.

In the case of `CC(=O)Nc1nn(-c2ccccc2)c(=O)c2ccccc12`, the values for the inhibition in [1], in test [2] and in [3] were 0%, 52% and 14%, respectively.

In turn, `COc1ccc(OC)c(NC(=O)Nc2nn(-c3ccccc3)c(=O)c3ccccc23)c1` gave a Ki on Adenosine receptor A3 [4] of 0.776 nM. Also, at Adenosine receptor A3 [5], the IC50 was found to be 8.25 nM. In addition, the results for the inhibition in [2], in test [6] and in test [3] were 0%, 0% and 19%, respectively. For the same compound, the Ratio Ki (in [7]; in the test listed under Homo sapiens) was 10000 throughout.

At Adenosine receptor A3 [4], `COc1ccc(NC(=O)Nc2nn(-c3ccccc3)c(=O)c3ccccc23)cc1` displayed a Ki of 60.6 nM. On Adenosine receptor A3 [5], the IC50 came to 28 nM. Also, the inhibition in [2] was determined as 4%; in test [6], 0%; in test [3], 51%.

`O=C(Nc1ccccc1)Nc1nc2ccccc2n2c(=O)n(-c3ccccc3)nc12`: in test [8], the Ki was 2300 nM.

Turning to `O=C(Nc1ccc(Cl)cc1)Nc1nn(-c2ccccc2)c(=O)c2ccccc12`, the inhibition is 13% in test [1], 10% in test [2] and 9% in test [3].
